Test results taken from ChEMBL document CHEMBL3046353, “Synthesis and fungicidal activity of some 5-membered heterocyclic derivatives containing benzimidazoles” (1993).
The source made the active and inactive calls. The rule behind the calls is not given here.

Tests used:
Helminthosporium = assay: Fungicidal activity against Helminthosporium oryzae at 500 ppm after 7 days by poisoned food technique; assay type: functional; details: 168 h, read-out: GI
Procedure, shortened: (§1)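 Cultures kept on potato dextrose agar. Each compound, dissolved in acetone, was added to potato dextrose agar at a final 500 ppm (w/v) (poisoned food technique). A disc cut from the periphery of a seven-day-old culture was inoculated onto each set. Control sets held potato dextrose agar only. The read-out is percentage inhibition of fungal growth relative to control.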

Echinochloa crus-galli [1] = assay: Pre-emergence herbicidal activity against Echinochloa crus-galli (barnyard grass); assay type: functional, organism-based
Musca domestica = assay: Insecticidal activity against Musca domestica (house fly); assay type: functional, organism-based
Convolvulaceae [2] = assay: Post-emergence herbicidal activity against Convolvulaceae (morning glory family); assay type: functional, organism-based
Avena sativa [3] = assay: Pre-emergence herbicidal activity against Avena sativa; assay type: functional, organism-based
Echinochloa crus-galli [4] = assay: Herbicidal activity against Echinochloa crus-galli (barnyard grass) under paddy conditions; assay type: functional, organism-based
Schoenoplectus acutus [5] = assay: Post-emergence herbicidal activity against Schoenoplectus acutus (hardstem bulrush); assay type: functional, organism-based
Avena sativa [6] = assay: Post-emergence herbicidal activity against Avena sativa; assay type: functional, organism-based
Abutilon theophrasti [7] = assay: Post-emergence herbicidal activity against Abutilon theophrasti (velvetleaf); assay type: functional, organism-based
Convolvulaceae [8] = assay: Pre-emergence herbicidal activity against Convolvulaceae (morning glory family); assay type: functional, organism-based
Spodoptera litura = assay: Insecticidal activity against Spodoptera litura; assay type: functional, organism-based
Sagittaria latifolia [9] = assay: Pre-emergence herbicidal activity against Sagittaria latifolia (broadleaf arrowhead); assay type: functional, organism-based
Rhizoctonia solani = assay: Fungicidal activity against Rhizoctonia solani at 500 ppm after 7 days by poisoned food technique; assay type: functional; details: 168 h, read-out: GI; procedure, shortened: as §1
Abutilon theophrasti [10] = assay: Pre-emergence herbicidal activity against Abutilon theophrasti (velvetleaf); assay type: functional, organism-based
Convolvulaceae [11] = assay: Herbicidal activity against Convolvulaceae (morning glory family) under paddy conditions; assay type: functional, organism-based
Tetranychus cinnabarinus = assay: Insecticidal activity against Tetranychus cinnabarinus (carmine spider mite); assay type: functional, organism-based
Schoenoplectus acutus [12] = assay: Herbicidal activity against Schoenoplectus acutus (hardstem bulrush) under paddy conditions; assay type: functional, organism-based
Oryza sativa [13] = assay: Herbicidal activity against Oryza sativa (rice) under paddy conditions; assay type: functional, organism-based
Oryza sativa [14] = assay: Pre-emergence herbicidal activity against Oryza sativa (rice); assay type: functional, organism-based
Culex pipiens pallens = assay: Insecticidal activity against Culex pipiens pallens (mosquito) at 3 to 5 ppm; assay type: functional, organism-based
Avena sativa [15] = assay: Herbicidal activity against Avena sativa under paddy conditions; assay type: functional, organism-based
Sagittaria latifolia [16] = assay: Herbicidal activity against Sagittaria latifolia (broadleaf arrowhead) under paddy conditions; assay type: functional, organism-based
Sagittaria latifolia [17] = assay: Post-emergence herbicidal activity against Sagittaria latifolia (broadleaf arrowhead); assay type: functional, organism-based
Schoenoplectus acutus [18] = assay: Pre-emergence herbicidal activity against Schoenoplectus acutus (hardstem bulrush); assay type: functional, organism-based
Oryza sativa [19] = assay: Post-emergence herbicidal activity against Oryza sativa (rice); assay type: functional, organism-based
Echinochloa crus-galli [20] = assay: Post-emergence herbicidal activity against Echinochloa crus-galli (barnyard grass); assay type: functional, organism-based

| SMILES | inhibition of growth at 500 ppm (Helminthosporium) | Activity (Echinochloa crus-galli [1]) | Activity (Musca domestica) | Activity (Convolvulaceae [2]) | Activity (Avena sativa [3]) | Activity (Echinochloa crus-galli [4]) | Activity (Schoenoplectus acutus [5]) | Activity (Avena sativa [6]) | Activity (Abutilon theophrasti [7]) | Activity (Convolvulaceae [8]) | Activity (Spodoptera litura) | Activity (Sagittaria latifolia [9]) | inhibition of growth at 500 ppm (Rhizoctonia solani) | Activity (Abutilon theophrasti [10]) | Activity (Convolvulaceae [11]) | Activity (Tetranychus cinnabarinus) | Activity (Schoenoplectus acutus [12]) | Activity (Oryza sativa [13]) | Activity (Oryza sativa [14]) | Activity (Culex pipiens pallens) | also measured |
| --- | --- | --- | --- | --- | --- | --- | --- | --- | --- | --- | --- | --- | --- | --- | --- | --- | --- | --- | --- | --- | --- |
| Cc1ccc2[nH]c(CSc3nnc(-c4ccccc4)o3)nc2c1 | 65.3% | inactive | inactive | inactive | inactive | inactive | inactive | inactive | inactive | inactive | inactive | inactive | 61.3% | inactive | inactive | inactive | inactive | inactive | inactive | Active | Activity (Avena sativa [15]): inactive; Activity (Sagittaria latifolia [16]): inactive; Activity (Sagittaria latifolia [17]): inactive; Activity (Schoenoplectus acutus [18]): inactive; Activity (Oryza sativa [19]): inactive; Activity (Echinochloa crus-galli [20]): inactive |
| Clc1ccc(-c2nnc(SCc3nc4ccccc4[nH]3)s2)cc1 | 52.5% | inactive | inactive | inactive | inactive | inactive | inactive | inactive | inactive | inactive | inactive | inactive | 39% | inactive | inactive | inactive | inactive | inactive | inactive | Active | Activity (Avena sativa [15]): inactive; Activity (Sagittaria latifolia [16]): inactive; Activity (Sagittaria latifolia [17]): inactive; Activity (Schoenoplectus acutus [18]): inactive; Activity (Oryza sativa [19]): inactive; Activity (Echinochloa crus-galli [20]): inactive |
| Cc1ccc2[nH]c(CSc3nnc(-c4ccccc4)n3N)nc2c1 | 81.2% | inactive | inactive | inactive | inactive | inactive | inactive | inactive | inactive | inactive | inactive | inactive | 70.5% | inactive | inactive | inactive | inactive | inactive | inactive | Active | Activity (Avena sativa [15]): inactive; Activity (Sagittaria latifolia [16]): inactive; Activity (Sagittaria latifolia [17]): inactive; Activity (Schoenoplectus acutus [18]): inactive; Activity (Oryza sativa [19]): inactive; Activity (Echinochloa crus-galli [20]): inactive |
| Clc1ccccc1-c1nnc(SCc2nc3ccccc3[nH]2)s1 | 68.2% | inactive | inactive | inactive | inactive | inactive | inactive | inactive | inactive | inactive | inactive | inactive | 49.8% | inactive | inactive | inactive | inactive | inactive | inactive | Active | Activity (Avena sativa [15]): inactive; Activity (Sagittaria latifolia [16]): inactive; Activity (Sagittaria latifolia [17]): inactive; Activity (Schoenoplectus acutus [18]): inactive; Activity (Oryza sativa [19]): inactive; Activity (Echinochloa crus-galli [20]): inactive |
| Cc1ccc2[nH]c(CSc3nnc(-c4ccccc4)s3)nc2c1 | 71.3% | inactive | inactive | inactive | inactive | inactive | inactive | inactive | inactive | inactive | inactive | inactive | 64.5% | inactive | inactive | inactive | inactive | inactive | inactive | Active | Activity (Avena sativa [15]): inactive; Activity (Sagittaria latifolia [16]): inactive; Activity (Sagittaria latifolia [17]): inactive; Activity (Schoenoplectus acutus [18]): inactive; Activity (Oryza sativa [19]): inactive; Activity (Echinochloa crus-galli [20]): inactive |
| c1ccc(-c2nnc(SCc3nc4ccccc4[nH]3)o2)cc1 | 73.5% | inactive | inactive | inactive | inactive | inactive | inactive | inactive | inactive | inactive | inactive | inactive | 65.2% | inactive | inactive | inactive | inactive | inactive | inactive | Active | Activity (Avena sativa [15]): inactive; Activity (Sagittaria latifolia [16]): inactive; Activity (Sagittaria latifolia [17]): inactive; Activity (Schoenoplectus acutus [18]): inactive; Activity (Oryza sativa [19]): inactive; Activity (Echinochloa crus-galli [20]): inactive |
| Clc1ccc(-c2nnc(SCc3nc4ccccc4[nH]3)o2)cc1 | 39.7% | inactive | inactive | inactive | inactive | inactive | inactive | inactive | inactive | inactive | inactive | inactive | 21.2% | inactive | inactive | inactive | inactive | inactive | inactive | Active | Activity (Avena sativa [15]): inactive; Activity (Sagittaria latifolia [16]): inactive; Activity (Sagittaria latifolia [17]): inactive; Activity (Schoenoplectus acutus [18]): inactive; Activity (Oryza sativa [19]): inactive; Activity (Echinochloa crus-galli [20]): inactive |
| Clc1ccccc1-c1nnc(SCc2nc3ccccc3[nH]2)o1 | 75% | inactive | inactive | inactive | inactive | inactive | inactive | inactive | inactive | inactive | inactive | inactive | 56.2% | inactive | inactive | inactive | inactive | inactive | inactive | Active | Activity (Avena sativa [15]): inactive; Activity (Sagittaria latifolia [16]): inactive; Activity (Sagittaria latifolia [17]): inactive; Activity (Schoenoplectus acutus [18]): inactive; Activity (Oryza sativa [19]): inactive; Activity (Echinochloa crus-galli [20]): inactive |
| Nn1c(SCc2nc3ccccc3[nH]2)nnc1-c1ccc(Cl)cc1 | 45.3% | inactive | inactive | inactive | inactive | inactive | inactive | inactive | inactive | inactive | inactive | inactive | 20% | inactive | inactive | inactive | inactive | inactive | inactive | Active | Activity (Avena sativa [15]): inactive; Activity (Sagittaria latifolia [16]): inactive; Activity (Sagittaria latifolia [17]): inactive; Activity (Schoenoplectus acutus [18]): inactive; Activity (Oryza sativa [19]): inactive; Activity (Echinochloa crus-galli [20]): inactive |
